In ChEMBL document CHEMBL4014313, “Probing Molecular Interactions between Human Carbonic Anhydrases (hCAs) and a Novel Class of Benzenesulfonamides” (J Med Chem, 2017):
pKi: −log10 of the molar value.

What follows are compounds tested against Carbonic anhydrase 9 (Homo sapiens, UniProt Q16790) (assay: Inhibition of human carbonic anhydrase 9 incubated for 15 mins prior to testing by stopped flow CO2 hydration assay).
In short: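 Recombinant hCA isoform; stopped-flow CO2 hydration monitored by phenol red (0.2 mM) absorbance at 557 nm, 10−20 mM Hepes pH 7.5 or Tris pH 8.3, 20 mM Na2SO4 or NaClO4 for ionic strength; initial rates over 10−100 s, CO2 1.7 to 17 mM; inhibitor dilutions in water down to 0.01 nM, preincubated with enzyme 15 min at room temperature; uncatalyzed rate subtracted; Ki by nonlinear least squares, mean of at least three determinations.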
Compound `CCCOc1ccc2c(c1)CCN(C(=O)c1ccc(S(N)(=O)=O)cc1)C2c1ccccc1` (racemic) has a pKi of 7.35.
`COc1ccc2c(c1)CCN(C(=O)c1ccc(S(N)(=O)=O)cc1)C2c1ccccc1` (racemic) was tested, and the pKi was 7.41.
With `NS(=O)(=O)c1ccc(C(=O)N2CCc3cc(O)ccc3C2c2ccccc2)cc1` (racemic) the pKi was 7.30.
`COc1ccc2c(c1)CCN(C(=O)c1ccc(S(N)(=O)=O)cc1)C2c1ccccc1` (single isomer, unassigned; enantiomer 2) showed a pKi of 7.23.
`NS(=O)(=O)c1ccc(C(=O)N2CCc3cc(O)c(O)cc3[C@H]2c2ccccc2)cc1` was tested, and the pKi was 7.49.
Work on `COc1cc2c(cc1OC)C(c1ccc(Br)cc1)N(C(=O)c1ccc(S(N)(=O)=O)cc1)CC2` (racemic) yielded a pKi of 7.04.
For `NS(=O)(=O)c1ccc(C(=O)N2CCc3cc(O)ccc3C2c2ccccc2)cc1` (single isomer, unassigned; Enantiomer-1), the pKi was 7.14.
Work on `NS(=O)(=O)c1ccc(C(=O)N2CCc3cc(O)c(O)cc3[C@@H]2c2ccccc2)cc1` yielded a pKi of 7.41.
Compound `COc1cc2c(cc1OC)C(c1ccc(F)cc1)N(C(=O)c1ccc(S(N)(=O)=O)cc1)CC2` (racemic) has a pKi of 8.04.
Work on `COc1cc2c(cc1OC)C(c1ccccc1)N(C(=O)c1ccc(S(N)(=O)=O)cc1)CC2` (single isomer, unassigned; enantiomer 2) yielded a pKi of 8.32.
With `COc1cc2c(cc1OC)C(c1ccccc1)N(C(=O)c1ccc(S(N)(=O)=O)cc1)CC2` (single isomer, unassigned; enantiomer 1) the pKi was 8.30.
`COc1cc2c(cc1OC)C(c1ccccc1)N(C(=O)c1ccc(S(N)(=O)=O)cc1)CC2` (racemic) showed a pKi of 8.31.
Compound `NS(=O)(=O)c1ccc(C(=O)N2CCc3cc(O)c(O)cc3C2c2ccc(Br)cc2)cc1` (racemic) has a pKi of 7.09.
`NS(=O)(=O)c1ccc(C(=O)N2CCc3cc(O)c(O)cc3C2c2ccc(F)cc2)cc1` (racemic) was tested, and the pKi was 8.09.
In the case of `NS(=O)(=O)c1ccc(C(=O)N2CCc3cc(O)c(O)cc3C2c2ccc(Cl)cc2)cc1` (racemic), the pKi was 8.05.
`COc1ccc2c(c1)CCN(C(=O)c1ccc(S(N)(=O)=O)cc1)C2c1ccccc1` (single isomer, unassigned; enantiomer 1) showed a pKi of 7.60.
With `NS(=O)(=O)c1ccc(C(=O)N2CCc3cc(O)ccc3C2c2ccccc2)cc1` (single isomer, unassigned; enantiomer 2) the pKi was 7.40.
`NS(=O)(=O)c1ccc(C(=O)N2CCc3cc(O)c(O)cc3C2c2ccccc2)cc1` (racemic) was tested, and the pKi was 7.43.
`COc1cc2c(cc1OC)C(c1ccc(Cl)cc1)N(C(=O)c1ccc(S(N)(=O)=O)cc1)CC2` (racemic) was tested, and the pKi was 7.04.

These compounds were tested against Carbonic anhydrase 12 (Homo sapiens, UniProt O43570) (assay: Inhibition of human carbonic anhydrase 12 incubated for 15 mins prior to testing by stopped flow CO2 hydration assay).
Sequence of Carbonic anhydrase 12 (O43570 whole entry): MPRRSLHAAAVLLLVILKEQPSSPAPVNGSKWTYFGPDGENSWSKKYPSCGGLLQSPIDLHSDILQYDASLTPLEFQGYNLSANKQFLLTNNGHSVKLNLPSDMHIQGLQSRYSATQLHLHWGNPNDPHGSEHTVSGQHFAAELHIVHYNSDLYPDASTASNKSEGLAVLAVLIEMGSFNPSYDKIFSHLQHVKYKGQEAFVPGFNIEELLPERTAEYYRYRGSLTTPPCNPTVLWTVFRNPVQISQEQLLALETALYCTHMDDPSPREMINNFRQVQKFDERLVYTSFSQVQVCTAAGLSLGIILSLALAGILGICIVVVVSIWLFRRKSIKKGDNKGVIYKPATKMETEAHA
`NS(=O)(=O)c1ccc(C(=O)N2CCc3cc(O)c(O)cc3C2c2ccc(Cl)cc2)cc1` (racemic) gave a pKi of 8.12.
